Usually IC50 stands for the midpoint of a concentration-inhibition curve. Lower therefore signals inhibition by little substance.

The source made the active and inactive calls. The rule behind the calls is not given here.

Assay [1] deals with T1, Acetylcholinesterase (Homo sapiens, UniProt P22303). The assay can be described thus: Inhibition of human erythrocyte AChE using acetylthiocholine iodide as substrate incubated for 25 mins by DTNB reagent based Ellman's method. The class given is tissue-based.
T1 sequence (P22303 whole entry): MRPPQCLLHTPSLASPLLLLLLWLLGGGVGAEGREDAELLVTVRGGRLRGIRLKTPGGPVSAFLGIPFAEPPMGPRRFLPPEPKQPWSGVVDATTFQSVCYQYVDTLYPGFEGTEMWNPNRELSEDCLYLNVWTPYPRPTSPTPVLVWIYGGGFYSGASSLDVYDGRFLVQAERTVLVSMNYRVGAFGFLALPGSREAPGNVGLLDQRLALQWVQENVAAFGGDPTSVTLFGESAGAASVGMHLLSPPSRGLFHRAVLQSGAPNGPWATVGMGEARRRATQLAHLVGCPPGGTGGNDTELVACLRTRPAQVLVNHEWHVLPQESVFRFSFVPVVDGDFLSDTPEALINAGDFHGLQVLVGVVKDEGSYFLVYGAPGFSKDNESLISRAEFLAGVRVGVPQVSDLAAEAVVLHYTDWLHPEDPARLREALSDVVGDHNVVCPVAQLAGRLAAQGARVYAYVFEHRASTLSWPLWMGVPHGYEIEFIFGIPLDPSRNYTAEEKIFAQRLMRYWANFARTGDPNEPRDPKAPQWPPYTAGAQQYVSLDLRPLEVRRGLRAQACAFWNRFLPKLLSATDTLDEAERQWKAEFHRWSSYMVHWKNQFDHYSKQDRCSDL
Assay [2] concerns the target T2, Cholinesterase (Homo sapiens, UniProt P06276). The assay can be described thus: Inhibition of human serum BuChe using butyrylthiocholine iodide as substrate incubated for 25 mins by DTNB reagent based Ellman's method. The class given is cell-free. A digest of the protocol: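 Compound (Tween 80/EtOH stock, final dilutions in pH 8.0 phosphate buffer) preincubated with enzyme 30 min at room temperature, then substrate 0.5 mM plus DTNB, 25 min, 37 °C; yellow anion read spectrophotometrically. Triplicate, three occasions; IC50 from % activity vs log concentration.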

In assay [3] the target is T1, Acetylcholinesterase. Kind of assay: Mixed type inhibition of human erythrocyte AChE assessed as increase in Km at 3.3 to 9.9 nM using varying level of acetylthiocholine iodide as substrate by Lineweaver-Burk plot analysis. The class given is tissue-based. The conditions noted are these: dose 3.3-9.9 nM. A digest of the protocol: (§1)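 hAChE from human erythrocytes, washed in saline and lysed in 0.1 M Na₃PO₄ pH 7.4 with 0.5% Triton-X, then diluted. Ellman set-up (30 min room-temperature preincubation, then 37 °C with DTNB 1.2 mM) using substrate 0.25, 0.5, 1 and 2 mM and inhibitor 3.3 and 9.9 nM. Vmax and Km by nonlinear regression of substrate–velocity curves; Lineweaver–Burk by linear regression.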

In assay [4] the target is T1, Acetylcholinesterase. The assay can be described thus: Mixed type inhibition of human erythrocyte AChE assessed as decrease in Vmax at 3.3 to 9.9 nM using varying level of acetylthiocholine iodide as substrate by Lineweaver-Burk plot analysis. The class given is tissue-based. The following applies: dose 3.3-9.9 nM. In outline:
as §1

Assay [5] addresses T2, Cholinesterase. The assay can be described thus: Mixed type inhibition of human serum BuChe assessed as increase in Km at 89 to 267 nM using varying level of butyrylthiocholine iodide as substrate by Lineweaver-Burk plot analysis. The class given is cell-free. The conditions noted are these: dose 89-267 nM. In outline: (§2)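 hBChE from human plasma diluted 1:125 in 0.1 M Na₃PO₄ pH 7.4. Ellman set-up (30 min room-temperature preincubation, then 37 °C with DTNB 1.2 mM) with substrate 0.25, 0.5, 1 and 2 mM and inhibitor 89 and 267 nM. Vmax and Km from nonlinear regression of substrate–velocity curves; Lineweaver–Burk plots by linear regression.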

For assay [6], the target named is T2, Cholinesterase. The assay can be described thus: Mixed type inhibition of human serum BuChe assessed as decrease in Vmax at 89 to 267 nM using varying level of butyrylthiocholine iodide as substrate by Lineweaver-Burk plot analysis. The class given is cell-free. The following applies: dose 89-267 nM. In outline: as §2

T2 sequence (P06276 whole entry): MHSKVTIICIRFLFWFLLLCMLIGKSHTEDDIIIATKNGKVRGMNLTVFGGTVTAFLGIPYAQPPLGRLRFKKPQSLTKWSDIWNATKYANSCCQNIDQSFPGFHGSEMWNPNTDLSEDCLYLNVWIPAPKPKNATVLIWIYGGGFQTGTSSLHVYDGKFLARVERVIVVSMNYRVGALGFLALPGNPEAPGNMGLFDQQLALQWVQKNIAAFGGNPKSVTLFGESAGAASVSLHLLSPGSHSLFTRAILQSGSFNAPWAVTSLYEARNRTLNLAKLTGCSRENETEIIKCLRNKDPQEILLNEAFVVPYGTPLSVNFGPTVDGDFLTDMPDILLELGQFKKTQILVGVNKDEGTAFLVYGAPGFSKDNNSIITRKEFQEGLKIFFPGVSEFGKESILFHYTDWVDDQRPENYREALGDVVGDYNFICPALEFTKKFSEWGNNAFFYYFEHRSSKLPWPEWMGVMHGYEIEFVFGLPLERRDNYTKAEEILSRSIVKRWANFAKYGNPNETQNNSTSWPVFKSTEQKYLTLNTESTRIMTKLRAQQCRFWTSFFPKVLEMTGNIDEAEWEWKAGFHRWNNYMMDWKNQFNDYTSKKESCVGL

For `COc1ccc2[nH]cc(CCNC(=O)Cn3cc(CN4CCc5cc(OC)c(OC)cc5C4CCCN4C(=O)c5ccccc5C4=O)nn3)c2c1` (stereo unspecified), the IC50 came out at 39900 nM in assay [1] and 26200 nM in assay [2].

For `COc1ccc2[nH]cc(CCNC(=O)CCCCn3cc(CCCCN4CC[C@@]56C=C[C@H](O)C[C@@H]5Oc5c(OC)ccc(c56)C4)nn3)c2c1`, the IC50 in assay [1] was found to be 18 nM; in assay [2] it was 963 nM.

As for `COc1ccc2[nH]c(CCNC(=O)CCCn3cc(CCCCN4CCc5cc(OC)c(OC)cc5C4CCCN4C(=O)c5ccccc5C4=O)nn3)cc2c1` (stereo unspecified), the IC50 in assay [1] was determined as 159000 nM; in assay [2] it was 4600 nM.

With `COc1ccc2[nH]cc(CCNC(=O)CCCCn3cc(CN4CC[C@@]56C=C[C@H](O)C[C@@H]5Oc5c(OC)ccc(c56)C4)nn3)c2c1`, the IC50 was found to be 1000 nM in assay [1] and 2020 nM in assay [2].

Take `COc1ccc2c3c1O[C@H]1C[C@@H](O)C=C[C@@]31CCN(CCCCc1cn(CCCCC(=O)NCCc3c[nH]c4ccccc34)nn1)C2`: the IC50 in assay [1] stood at 31 nM; in assay [2], 1290 nM.

As for `COc1ccc2[nH]cc(CCNC(=O)Cn3cc(CN4CC[C@@]56C=C[C@H](O)C[C@@H]5Oc5c(OC)ccc(c56)C4)nn3)c2c1`, the IC50 in assay [1] was 5410 nM; in assay [2] it was 8840 nM.

`COc1ccc2c3c1O[C@H]1C[C@@H](O)C=C[C@@]31CCN(CCCCc1cn(CCCC(=O)NCCc3c[nH]c4ccccc34)nn1)C2`: the inhibition result in assay [3], in assay [4], in assay [5] and in assay [6] was “Active” each time. Also, the IC50 in assay [1] was 120 nM; in assay [2] it was 209 nM.

`COc1ccc2[nH]cc(CCNC(=O)Cn3cc(CCCCN(C)CCCC4c5cc(OC)c(OC)cc5CCN4C)nn3)c2c1` (stereo unspecified): the IC50 in assay [1] came out at 2200 nM; in assay [2], 1600 nM.

In the case of `COc1ccc2[nH]c(CCNC(=O)Cn3cc(CCCCN4CCc5cc(OC)c(OC)cc5C4CCCN4C(=O)c5ccccc5C4=O)nn3)cc2c1` (stereo unspecified), the IC50 in assay [1] worked out at 174000 nM; in assay [2], 57200 nM.

Regarding `COc1ccc2[nH]cc(CCNC(=O)Cn3cc(CCCCN4CC[C@@]56C=C[C@H](O)C[C@@H]5Oc5c(OC)ccc(c56)C4)nn3)c2c1`, the IC50 amounted to 23 nM in assay [1] and 554 nM in assay [2].

As to `COc1ccc2c3c1O[C@H]1C[C@@H](O)C=C[C@@]31CCN(CCCCc1cn(CC(=O)NCCc3c[nH]c4ccccc34)nn1)C2`, the IC50 stood at 138 nM in assay [1] and 907 nM in assay [2].
